We go through 26 compounds from ChEMBL document CHEMBL1129593, “Halogenated mazindol analogs as potential inhibitors of the cocaine binding site at the dopamine transporter” (J Med Chem, 1996).

A word on the IC50: it is the concentration at which inhibition is half-maximal. A word on the inhibition: it is how much of the control response was suppressed. A high value points to a strong effect.

Test [1] addresses T1, Sodium-dependent dopamine transporter (Rattus norvegicus, UniProt P23977). Briefly: Inhibition of [3H]WIN-35428 binding to the dopamine transporter in rat brain. It is filed as tissue-based. Put shortly:
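Striatal tissue from male Sprague-Dawley rats (200-250 g), 0.1 mg original wet weight per tube. Nonspecific binding was defined with 30 µM (R)-(-)-cocaine. Stopped by filtration through polyethylenimine-soaked GF/B filters with three ice-cold buffer washes. Equilibrium binding analysis.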

For test [2], the target named is Sodium-dependent dopamine transporter (Rattus norvegicus) (UniProt P23977). Briefly: The ratio of uptake/binding at Dopamine transporter. It is filed as functional.
Chain of Sodium-dependent dopamine transporter (Rattus norvegicus) (P23977 whole entry): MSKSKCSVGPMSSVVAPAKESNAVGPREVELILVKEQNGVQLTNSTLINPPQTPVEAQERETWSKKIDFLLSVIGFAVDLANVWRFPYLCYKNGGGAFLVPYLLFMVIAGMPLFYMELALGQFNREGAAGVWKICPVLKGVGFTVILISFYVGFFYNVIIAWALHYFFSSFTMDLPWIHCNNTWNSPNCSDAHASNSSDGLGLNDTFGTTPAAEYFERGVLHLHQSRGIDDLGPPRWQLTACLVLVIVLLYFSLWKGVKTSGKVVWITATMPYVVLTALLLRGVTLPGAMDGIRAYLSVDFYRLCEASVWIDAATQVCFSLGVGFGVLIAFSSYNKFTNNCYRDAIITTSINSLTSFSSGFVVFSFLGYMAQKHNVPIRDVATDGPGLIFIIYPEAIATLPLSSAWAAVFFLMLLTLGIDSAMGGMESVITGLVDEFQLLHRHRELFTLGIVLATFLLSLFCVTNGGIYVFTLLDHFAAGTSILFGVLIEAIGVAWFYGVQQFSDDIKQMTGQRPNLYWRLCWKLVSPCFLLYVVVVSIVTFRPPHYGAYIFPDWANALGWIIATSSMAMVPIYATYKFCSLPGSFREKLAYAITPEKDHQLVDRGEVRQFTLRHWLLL
In test [3] the target is T1, Sodium-dependent dopamine transporter. Briefly: Inhibition of [3H]dopamine uptake at the dopamine transporter in rat striatal tissue. The class given is functional, tissue-based, Striatum. Put shortly: (§1)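 Crude synaptosomes were made from rat striatum: homogenised in 0.32 M sucrose, spun at 800g for 10 min, then at 27000g for 20 min. They were resuspended in Krebs-Hepes (pH 7.35) containing NaCl, KCl, KH₂PO₄, CaCl₂, MgSO₄, Hepes, glucose, ascorbic acid and nialamide. Preincubated with compound for 10 min at 30 °C, then given [³H]dopamine for 10 min and filtered.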

The target of test [4] is T2, Sodium-dependent serotonin transporter (Rattus norvegicus, UniProt P31652). As to the kind of experiment: Compound was tested for inhibition of [3H]citalopram binding at the serotonin transporter in rat fore brain membranes. The class given is cell membranes, Membrane.
T2 sequence (P31652 whole entry): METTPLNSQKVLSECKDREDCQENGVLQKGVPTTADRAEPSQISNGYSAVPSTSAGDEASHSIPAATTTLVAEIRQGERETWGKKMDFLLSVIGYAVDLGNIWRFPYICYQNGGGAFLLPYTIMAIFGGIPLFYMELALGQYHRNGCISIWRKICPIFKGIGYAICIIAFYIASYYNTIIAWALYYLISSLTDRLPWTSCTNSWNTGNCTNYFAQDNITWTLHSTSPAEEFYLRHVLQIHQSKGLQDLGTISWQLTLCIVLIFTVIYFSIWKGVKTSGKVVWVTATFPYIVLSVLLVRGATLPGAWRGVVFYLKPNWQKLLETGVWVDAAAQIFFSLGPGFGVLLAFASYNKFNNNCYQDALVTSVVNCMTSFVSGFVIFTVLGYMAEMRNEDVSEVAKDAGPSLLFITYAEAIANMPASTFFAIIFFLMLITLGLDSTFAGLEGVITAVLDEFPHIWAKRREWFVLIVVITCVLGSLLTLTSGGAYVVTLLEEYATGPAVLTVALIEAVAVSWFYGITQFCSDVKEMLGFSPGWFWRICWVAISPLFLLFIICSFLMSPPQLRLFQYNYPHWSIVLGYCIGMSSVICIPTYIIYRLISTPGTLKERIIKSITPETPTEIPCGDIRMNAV
In test [5] the target is T1, Sodium-dependent dopamine transporter. As to the kind of experiment: Compound was tested for inhibition of [3H]dopamine uptake at the dopamine transporter in rat […] tissue. The class given is tissue-based, Striatum. A digest of the protocol: as §1
Test [6] concerns the target T2, Sodium-dependent serotonin transporter. As to the kind of experiment: Compound was tested for inhibition of [3H]5-HT reuptake at Serotonin transporter.
The target of test [7] is Norepinephrine transporter (Rattus norvegicus) (UniProt Q9WTR4). As to the kind of experiment: Compound was tested for inhibition of [3H]DMI binding at the Norepinephrine transporter in rat cortical membranes at (10e-5) M. As to conditions: Membrane; concentration not given here. The class given is cell membranes.
Chain of Norepinephrine transporter (Rattus norvegicus) (Q9WTR4 as listed by the source): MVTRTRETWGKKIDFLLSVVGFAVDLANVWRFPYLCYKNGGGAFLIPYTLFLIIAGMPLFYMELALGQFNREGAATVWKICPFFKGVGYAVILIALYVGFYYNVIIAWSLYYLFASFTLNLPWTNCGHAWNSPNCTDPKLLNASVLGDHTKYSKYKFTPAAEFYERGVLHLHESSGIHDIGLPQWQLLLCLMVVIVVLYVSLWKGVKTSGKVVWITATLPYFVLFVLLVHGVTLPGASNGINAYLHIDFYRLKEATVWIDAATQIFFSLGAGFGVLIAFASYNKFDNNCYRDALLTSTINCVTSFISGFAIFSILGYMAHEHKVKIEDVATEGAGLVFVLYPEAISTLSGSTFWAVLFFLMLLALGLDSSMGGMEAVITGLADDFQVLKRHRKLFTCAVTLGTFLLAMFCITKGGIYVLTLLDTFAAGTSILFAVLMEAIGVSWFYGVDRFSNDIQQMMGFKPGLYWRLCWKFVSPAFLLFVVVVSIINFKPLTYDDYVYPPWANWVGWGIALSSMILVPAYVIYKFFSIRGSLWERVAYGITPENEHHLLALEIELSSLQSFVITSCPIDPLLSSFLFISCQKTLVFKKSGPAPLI
Test [8] shares this target. Briefly: Compound was tested for inhibition of [3H]-DMI binding at the Norepinephrine transporter in rat cortical membranes at (10e-5) M. The class given is cell membranes. The note with it: Membrane; concentration not given here.

T1 sequence (P23977 whole entry): as the sequence (P23977 whole entry) above

As for `OC1(c2ccc(Cl)c(Cl)c2)c2ccccc2C2=NCCCCN21` (stereo not given), the values for the IC50 in test [1] and in test [3] were 1.7 nM and 0.26 nM, respectively. The Uptake/Binding ratio in test [2] is 0.2.

`OC1(c2ccc(F)cc2)c2ccccc2C2=NCCN21` (stereo not given): the IC50 in test [1] stood at 13.3 nM; in test [3], 25.4 nM. In addition, the Uptake/Binding ratio in test [2] stood at 1.9.

`OC1(c2ccc(Cl)cc2)c2ccccc2C2=NCCCCN21` (stereo not given): the IC50 in test [4] turned out to be 1250 nM; in test [1], 1.5 nM; in test [3], 3.4 nM. For the same compound, the Uptake/Binding ratio in test [2] was 2.3.

Regarding `OC1(c2cccc(Cl)c2)c2ccccc2C2=NCCCN21` (stereo not given), the IC50 in test [1] stood at 1 nM; in test [3] it was 1.3 nM. Also, the Uptake/Binding ratio in test [2] turned out to be 1.3.

On to `OC1(c2ccc(Cl)cc2)c2cc(F)ccc2C2=NCCN21` (stereo not given), for which the IC50 turned out to be 6.5 nM in test [1] and 15 nM in test [3]. For the same compound, the Uptake/Binding ratio in test [2] stood at 2.3.

Consider `OC1(c2ccccc2F)c2ccccc2C2=NCCCN21` (stereo not given), for which the IC50 in test [1] stood at 23.2 nM; in test [3], 89 nM. In addition, the Uptake/Binding ratio in test [2] was found to be 3.8.

Regarding `CC1(C)CN2C(=N1)c1ccccc1C2(O)c1ccc(Cl)cc1` (stereo not given), the IC50 in test [5] is 106 nM; in test [1], 50.4 nM.

For the compound `OC1(c2ccc(Cl)cc2Cl)c2ccccc2C2=NCCN21` (stereo not given), the IC50 in test [1] stood at 76.5 nM; in test [3] it was 92 nM. Besides, the Uptake/Binding ratio in test [2] was determined as 1.2.

Turning to `OC1(c2ccccc2Cl)c2ccccc2C2=NCCN21` (stereo not given), the values for the IC50 in test [1] and in test [3] were 294 nM and 770 nM, respectively. Moreover, the Uptake/Binding ratio in test [2] was determined as 2.6.

On to `OC1(c2ccccc2)c2cc(F)ccc2C2=NCCN21` (stereo not given), for which the results for the IC50 in test [1] and in test [3] were 29.7 nM and 78 nM, respectively. Besides, the Uptake/Binding ratio in test [2] is 2.6.

With `OC1(c2ccccc2)c2ccccc2C2=NCCCN21` (stereo not given), the results for the IC50 in test [1] and in test [3] were 5.8 nM and 18 nM, respectively. Moreover, the Uptake/Binding ratio in test [2] is 3.1.

Take `CC1(C)CN=C2c3ccccc3C(O)(c3ccc(Cl)cc3)N2C1` (stereo not given): the half-inhibitory concentration (IC50) in test [1] amounted to 6.3 nM; in test [3] it was 1.7 nM. For the same compound, the Uptake/Binding ratio in test [2] was determined as 0.3.

Turning to `OC1(c2cccc(F)c2)c2ccccc2C2=NCCCN21` (stereo not given), the IC50 in test [1] turned out to be 2 nM; in test [3], 3.1 nM. In addition, the Uptake/Binding ratio in test [2] amounted to 1.6.

As to `OC1(c2ccc(F)cc2)c2ccccc2C2=NCCCN21` (stereo not given), the IC50 stood at 3.2 nM in test [1] and 8.5 nM in test [3].

Regarding `OC1(c2cccc(Cl)c2)c2ccccc2C2=NCCN21` (stereo not given), the IC50 in test [1] turned out to be 4.3 nM; in test [3], 9.2 nM. In addition, the Uptake/Binding ratio in test [2] worked out at 2.1.

For the compound `OC1(c2ccc(F)cc2)c2cc(Cl)ccc2C2=NCCN21` (stereo not given), the IC50 in test [1] was found to be 52.8 nM; in test [3], 53 nM. Further, the Uptake/Binding ratio in test [2] was 1.

Take `OC1(c2ccc(Cl)cc2)c2cc(Cl)c(Cl)cc2C2=NCCN21` (stereo not given): the IC50 in test [1] was determined as 13.6 nM.

Take `OC1(c2ccc(Br)cc2)c2ccccc2C2=NCCN21` (stereo not given): the IC50 came to 2.6 nM in test [1] and 8.6 nM in test [3]. The Uptake/Binding ratio in test [2] was 3.3.

In turn, `OC1(c2ccc(Cl)cc2)c2ccccc2C2=NCCN21` (stereo not given) [MAZINDOL] came in with an IC50 in test [6] of 231 nM. Moreover, in test [7], the inhibition was 60%.

For the compound `OC1(c2ccc(Cl)c(Cl)c2)c2ccccc2C2=NCCN21` (stereo not given), the IC50 in test [1] was determined as 2.5 nM; in test [3], 1.4 nM. The Uptake/Binding ratio in test [2] was 0.6.

Consider `OC1(c2ccccc2)c2ccccc2C2=NCCN21` (stereo not given), for which the IC50 in test [1] is 66 nM; in test [3] it was 124 nM. Also, in test [2], the Uptake/Binding ratio is 1.9.

For `OC1(c2ccccc2)c2ccccc2C2=NCCCCN21` (stereo not given), the values for the IC50 in test [1] and in test [3] were 5.9 nM and 11 nM, respectively. In addition, the Uptake/Binding ratio in test [2] was determined as 2.

Take `OC1(c2ccccc2)c2c(Cl)cccc2C2=NCCN21` (stereo not given): the IC50 in test [1] is 57.2 nM; in test [3] it was 58 nM.

As to `OC1(c2ccc(Cl)cc2)c2ccccc2C2=NCCCN21` (stereo not given), the half-inhibitory concentration (IC50) is 1040 nM in test [4], 1.7 nM in test [1] and 1.4 nM in test [3]. Further, the Uptake/Binding ratio in test [2] was determined as 0.8. In addition, in test [8], the inhibition was 62.8%.

With `OC1(c2ccc(I)cc2)c2ccccc2C2=NCCN21` (stereo not given), the IC50 in test [1] was found to be 17.2 nM; in test [3], 14 nM. Also, in test [2], the Uptake/Binding ratio stood at 0.8.

Turning to `OC1(c2ccccc2)c2cc(Cl)ccc2C2=NCCN21` (stereo not given), the IC50 worked out at 86.4 nM in test [1] and 55 nM in test [3]. Further, the Uptake/Binding ratio in test [2] was 0.6.
